In ChEMBL document CHEMBL1157537 (J Med Chem, 2008):
Activity calls are given as the source filed them. The calls are words filed in the database; no cut-off is given here.

How the values were obtained:
Rattus norvegicus [1] = species: Rattus norvegicus; assay: Progestational activity in estrone-treated ovariectomized rat assessed as effect on vaginal epithelial thickness; format: functional, organism-based
Method in brief: (§1)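 Ovariectomized rats were treated with estrone, alone or combined with test progestin, and compared with vehicle and estrone-only groups. Endpoints were uterine epithelial cell height, vaginal epithelial thickness and mammary alveolar bud proliferation.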

[2] = molecular target: T1, Mineralocorticoid receptor (Homo sapiens) (UniProt P08235); assay: Agonist activity at human mineralocorticoid receptor relative to aldosterone; format: functional
T1 sequence (whole entry): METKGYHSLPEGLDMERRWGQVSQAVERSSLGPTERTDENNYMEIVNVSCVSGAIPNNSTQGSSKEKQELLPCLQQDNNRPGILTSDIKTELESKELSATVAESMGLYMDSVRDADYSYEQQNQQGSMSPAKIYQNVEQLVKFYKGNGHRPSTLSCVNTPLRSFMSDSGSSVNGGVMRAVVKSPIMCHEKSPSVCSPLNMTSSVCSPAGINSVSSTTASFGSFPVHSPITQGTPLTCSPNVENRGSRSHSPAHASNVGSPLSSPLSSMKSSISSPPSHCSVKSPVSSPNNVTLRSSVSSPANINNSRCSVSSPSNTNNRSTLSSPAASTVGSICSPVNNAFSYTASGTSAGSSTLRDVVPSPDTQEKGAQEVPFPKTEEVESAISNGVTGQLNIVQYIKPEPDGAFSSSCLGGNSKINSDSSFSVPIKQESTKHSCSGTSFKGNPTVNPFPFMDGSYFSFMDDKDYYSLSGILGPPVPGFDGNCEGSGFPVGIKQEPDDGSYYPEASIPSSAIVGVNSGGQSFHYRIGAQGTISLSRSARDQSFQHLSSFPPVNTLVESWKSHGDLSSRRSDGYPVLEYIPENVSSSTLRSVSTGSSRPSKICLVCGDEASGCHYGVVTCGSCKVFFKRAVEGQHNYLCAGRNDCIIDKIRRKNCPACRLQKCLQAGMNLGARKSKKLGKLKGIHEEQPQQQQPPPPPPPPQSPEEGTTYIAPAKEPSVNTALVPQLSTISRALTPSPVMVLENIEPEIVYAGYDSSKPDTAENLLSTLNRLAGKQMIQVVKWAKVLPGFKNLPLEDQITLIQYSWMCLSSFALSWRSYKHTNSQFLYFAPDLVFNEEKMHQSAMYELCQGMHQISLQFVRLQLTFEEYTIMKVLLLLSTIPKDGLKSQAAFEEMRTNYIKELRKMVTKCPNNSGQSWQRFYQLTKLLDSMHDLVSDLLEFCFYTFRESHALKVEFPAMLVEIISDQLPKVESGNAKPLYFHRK

Rattus norvegicus [3] = assay: Inhibition of ovulation in rat assessed as reduction in number of ova at 0.25 to 2.0 mg/kg, po for 5 days; format: functional, organism-based
Method in brief: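 Female rats (n = 6 per group) received vehicle or progestin for 5 days at 0.25, 1.0 or 2.0 mg/kg. The number of ova per rat and the number of rats ovulating were then determined.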

[4] = molecular target: T2, Glucocorticoid receptor (Homo sapiens) (UniProt P04150); assay: Antagonist activity at human glucocorticoid receptor relative to Dexamethasone; format: functional
T2 sequence (whole entry): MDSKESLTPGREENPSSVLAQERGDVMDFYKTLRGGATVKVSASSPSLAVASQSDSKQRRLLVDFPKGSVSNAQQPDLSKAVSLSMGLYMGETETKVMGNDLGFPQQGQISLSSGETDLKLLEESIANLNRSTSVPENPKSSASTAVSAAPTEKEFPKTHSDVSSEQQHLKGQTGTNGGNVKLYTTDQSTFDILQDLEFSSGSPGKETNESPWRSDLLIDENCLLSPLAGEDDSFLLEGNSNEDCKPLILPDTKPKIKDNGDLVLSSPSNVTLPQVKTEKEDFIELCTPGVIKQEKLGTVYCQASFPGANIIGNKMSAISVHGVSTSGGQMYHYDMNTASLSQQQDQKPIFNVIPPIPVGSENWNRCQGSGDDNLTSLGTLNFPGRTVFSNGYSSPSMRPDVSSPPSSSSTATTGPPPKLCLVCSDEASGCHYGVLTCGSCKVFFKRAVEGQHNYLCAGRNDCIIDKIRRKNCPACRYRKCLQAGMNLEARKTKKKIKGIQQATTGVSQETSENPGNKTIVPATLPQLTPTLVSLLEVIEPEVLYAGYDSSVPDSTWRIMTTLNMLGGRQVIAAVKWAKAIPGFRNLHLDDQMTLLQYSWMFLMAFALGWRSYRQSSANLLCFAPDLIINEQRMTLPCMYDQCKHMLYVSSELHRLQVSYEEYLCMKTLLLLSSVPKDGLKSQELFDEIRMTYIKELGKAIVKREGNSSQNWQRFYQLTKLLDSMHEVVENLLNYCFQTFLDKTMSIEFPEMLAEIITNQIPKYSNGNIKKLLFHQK

Rattus norvegicus [5] = species: Rattus norvegicus; assay: Progestational activity in estrone-treated ovariectomized rat assessed as effect on uterine epithelial cell height; format: functional, organism-based; method in brief: as §1
[6] = molecular target: T3, Progesterone receptor (Homo sapiens) (UniProt P06401); assay: Agonist activity at human progesterone receptor in human T47D cells assessed as alkaline phosphatase activity relative to progesterone; format: functional, cell-based
T3 sequence (whole entry): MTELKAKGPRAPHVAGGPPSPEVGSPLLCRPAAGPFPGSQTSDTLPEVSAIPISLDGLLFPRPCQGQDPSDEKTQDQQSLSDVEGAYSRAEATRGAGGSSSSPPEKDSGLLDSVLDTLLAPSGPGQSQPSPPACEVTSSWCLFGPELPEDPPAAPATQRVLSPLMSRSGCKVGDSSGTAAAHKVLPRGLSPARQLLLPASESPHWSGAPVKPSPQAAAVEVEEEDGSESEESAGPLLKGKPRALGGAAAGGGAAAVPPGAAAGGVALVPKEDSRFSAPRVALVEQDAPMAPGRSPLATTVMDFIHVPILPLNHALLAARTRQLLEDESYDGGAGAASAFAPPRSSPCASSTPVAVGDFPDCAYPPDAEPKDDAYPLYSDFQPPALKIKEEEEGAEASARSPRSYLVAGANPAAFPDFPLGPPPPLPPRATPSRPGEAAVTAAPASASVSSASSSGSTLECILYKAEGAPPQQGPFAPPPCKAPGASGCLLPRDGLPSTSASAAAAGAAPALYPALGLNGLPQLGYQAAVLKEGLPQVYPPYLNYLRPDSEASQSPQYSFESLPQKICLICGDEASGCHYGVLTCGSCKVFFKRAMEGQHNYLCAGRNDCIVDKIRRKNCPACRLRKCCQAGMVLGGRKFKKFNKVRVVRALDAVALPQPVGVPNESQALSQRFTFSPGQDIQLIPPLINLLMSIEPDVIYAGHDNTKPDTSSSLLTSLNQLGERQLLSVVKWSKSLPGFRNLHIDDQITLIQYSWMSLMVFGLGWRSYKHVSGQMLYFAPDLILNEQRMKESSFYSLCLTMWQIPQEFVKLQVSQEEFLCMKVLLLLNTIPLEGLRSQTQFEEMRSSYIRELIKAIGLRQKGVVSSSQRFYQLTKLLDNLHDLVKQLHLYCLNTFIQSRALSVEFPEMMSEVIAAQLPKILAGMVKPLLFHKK

Rattus norvegicus [7] = species: Rattus norvegicus; assay: Progestational activity in estrone-treated ovariectomized rat assessed as reduction of breast alveolar bud proliferation; format: functional, organism-based; method in brief: as §1
[8] = molecular target: T1, Mineralocorticoid receptor (Homo sapiens); assay: Antagonist activity at human mineralocorticoid receptor relative to aldosterone; format: functional

CC1=C[C@@H]([C@@H]2Oc3c(F)cc(F)cc3-c3ccc4c(c32)C(C)=CC(C)(C)N4)CCC1 (stereo in doubt; (-)-5c)
Activity (Rattus norvegicus [1]): Active | Efficacy [2]: 8% | Activity (Rattus norvegicus [3]): Active | Efficacy [4]: 92% | Activity (Rattus norvegicus [5]): Active | Efficacy [6]: 55% | Activity (Rattus norvegicus [7]): Active | Efficacy [8]: 93%
